Assay [1] deals with T1, Delta-type opioid receptor (Homo sapiens, UniProt P41143). Nature of the assay: Displacement of [3H]diprenorphine from human cloned delta opioid receptor.
The target of assay [2] is T2, Kappa-type opioid receptor (Homo sapiens, UniProt P41145). The experiment in a line: Displacement of [3H]diprenorphine from human cloned kappa opioid receptor.
Assay [3] relates to Mus musculus. The experiment in a line: Antagonist activity on morphine-induced gastrointestinal antitransit effect in Swiss Webster mouse at 0.3 mg/kg, po after 1 hr. Also noted: dose 0.3 mg/kg. In kind it is functional, organism-based.
The subject of assay [4] is Mus musculus. Nature of the assay: Antagonist activity on morphine-induced gastrointestinal antitransit effect in Swiss Webster mouse at 1 mg/kg, sc after 1 hr. It is filed as functional. Also noted: scale not given: the % may be the effect or the level left. Conditions: route subcutaneous. In short, it runs like this: (§1)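 Male Swiss-Webster mice (20-25 g), fasted overnight, got vehicle (10% DMSO:20% cremophor EL:70% saline) or compound s.c. Morphine (3 mg/kg s.c.) followed 25 min later. After a further 10 min, mice received 0.3 mL charcoal meal (charcoal:flour:water 1:2:8, w/w/v). Small intestine removed 25 min later; %GIT = charcoal leading-edge distance/intestine length ×100.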

Assay [5] relates to Mus musculus. The experiment in a line: Antagonist activity on morphine-induced physical dependence in Swiss Webster mouse at 10 mg/kg, po. It is filed as functional, organism-based. Also noted: dose 10 mg/kg.
Assay [6] concerns Mus musculus. The experiment in a line: Antagonist activity on morphine-induced gastrointestinal antitransit effect in Swiss Webster mouse at 0.1 mg/kg, sc after 1 hr. It is filed as functional. Also noted: scale not given: the % may be the effect or the level left. Conditions: route subcutaneous. A digest of the protocol:
as §1

Assay [7] has as its target T2, Kappa-type opioid receptor. The experiment in a line: Displacement of [3H]diprenorphine from human cloned kappa opioid receptor at 10 uM.
In assay [8] the target is T1, Delta-type opioid receptor. The experiment in a line: Displacement of [3H]diprenorphine from human cloned delta opioid receptor at 10 uM.
The target in assay [9] is Mu-type opioid receptor (Homo sapiens) (UniProt P35372). Nature of the assay: Displacement of [3H]diprenorphine from human cloned mu opioid receptor at 10 uM.

Activity calls are given as the source filed them. No cut-off for these calls is given here.

T2 sequence (P41145 whole entry): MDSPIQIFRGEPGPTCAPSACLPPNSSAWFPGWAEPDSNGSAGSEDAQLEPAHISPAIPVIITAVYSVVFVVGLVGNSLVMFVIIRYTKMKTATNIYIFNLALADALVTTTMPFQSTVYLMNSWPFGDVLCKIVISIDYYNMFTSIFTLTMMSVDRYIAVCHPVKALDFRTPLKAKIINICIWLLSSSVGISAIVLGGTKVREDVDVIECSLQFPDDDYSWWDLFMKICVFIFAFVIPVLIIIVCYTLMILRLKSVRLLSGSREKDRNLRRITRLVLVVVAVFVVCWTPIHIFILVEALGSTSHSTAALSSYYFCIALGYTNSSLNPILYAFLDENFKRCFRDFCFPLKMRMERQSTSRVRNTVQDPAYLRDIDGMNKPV
T1 sequence (P41143 whole entry): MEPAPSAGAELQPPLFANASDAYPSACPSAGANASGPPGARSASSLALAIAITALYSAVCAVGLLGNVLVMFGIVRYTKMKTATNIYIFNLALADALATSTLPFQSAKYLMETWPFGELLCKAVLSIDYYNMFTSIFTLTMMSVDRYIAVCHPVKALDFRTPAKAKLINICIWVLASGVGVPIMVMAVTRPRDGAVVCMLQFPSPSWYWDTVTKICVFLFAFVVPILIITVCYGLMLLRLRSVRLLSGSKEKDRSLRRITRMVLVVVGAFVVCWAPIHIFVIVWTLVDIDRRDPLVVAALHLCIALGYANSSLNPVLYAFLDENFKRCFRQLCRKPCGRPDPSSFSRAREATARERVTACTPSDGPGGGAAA
Chain of Mu-type opioid receptor (Homo sapiens) (P35372 whole entry): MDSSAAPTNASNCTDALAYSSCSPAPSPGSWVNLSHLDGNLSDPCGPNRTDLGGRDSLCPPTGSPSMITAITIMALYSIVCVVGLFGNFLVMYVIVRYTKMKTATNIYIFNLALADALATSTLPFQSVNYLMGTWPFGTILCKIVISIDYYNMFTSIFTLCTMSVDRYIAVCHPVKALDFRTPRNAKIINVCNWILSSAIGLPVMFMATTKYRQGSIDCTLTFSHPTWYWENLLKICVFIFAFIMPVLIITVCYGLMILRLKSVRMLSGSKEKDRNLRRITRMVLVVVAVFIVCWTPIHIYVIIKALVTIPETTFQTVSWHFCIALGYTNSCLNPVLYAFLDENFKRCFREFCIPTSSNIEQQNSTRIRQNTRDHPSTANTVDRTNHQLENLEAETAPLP

`C[C@@H](NC(=O)[C@@H](Cc1ccccc1)CN1CC[C@@](C)(c2cccc(O)c2)[C@@H](C)C1)C(=O)O`: the figures for the Ki in assay [1] and in assay [2] were 0.074 µM and 0.91 µM, respectively.

As for `C[C@H]1CN(C[C@H](Cc2ccccc2)C(=O)N[C@@H](CCCCN)C(=O)O)CC[C@@]1(C)c1cccc(O)c1`, the result in the assay on Mus musculus [3] was Active. Further, the results for the Activity with Mus musculus [4] and in the assay with Mus musculus [6] were 82% and 64%, respectively. The result in the assay on Mus musculus [5] was inactive.

The compound `CC(C)CN(C(=O)CCN1CC[C@@](C)(c2cccc(O)c2)[C@@H](C)C1)[C@@H](Cc1ccccc1)C(=O)O` registered a Ki in assay [2] of 2.2 µM.

For the compound `C[C@H]1CN(C[C@H](Cc2ccccc2)C(=O)N[C@@H](Cc2cccc3ccccc23)C(=O)O)CC[C@@]1(C)c1cccc(O)c1`, the Ki in [1] amounted to 0.031 µM; in assay [2], 0.083 µM.

With `C[C@H]1CN(CCC(=O)NCC(=O)O)CC[C@@]1(C)c1cccc(O)c1`, the inhibition in assay [7] was determined as 4%; in assay [8] it was 5%; in assay [9], 20%.

Turning to `C[C@H](NC(=O)[C@@H](Cc1ccccc1)CN1CC[C@@](C)(c2cccc(O)c2)[C@@H](C)C1)C(=O)O`, the results for the Ki in [1] and in assay [2] were 0.022 µM and 0.067 µM, respectively.

On to `C[C@H]1CN(C[C@H](Cc2ccccc2)C(=O)N[C@@H](Cc2ccc3ccccc3c2)C(=O)O)CC[C@@]1(C)c1cccc(O)c1`, for which the values for the inhibitory constant (Ki) in [1] and in [2] were 0.0032 µM and 0.24 µM, respectively.

Compound `C[C@H]1CN(C[C@H](Cc2ccccc2)C(=O)N[C@@H](CCC(=O)O)C(=O)O)CC[C@@]1(C)c1cccc(O)c1` had an inhibition in [7] of 26%. The compound further came in with a Ki in assay [1] of 0.36 µM.

Regarding `C[C@H]1CN(CCC(=O)N[C@@H](Cc2ccc(-c3ccccc3)cc2)C(=O)O)CC[C@@]1(C)c1cccc(O)c1`, the results for the Ki in assay [1] and in assay [2] were 0.16 µM and 1.1 µM, respectively.

Turning to `C[C@H]1CN(CCC(=O)N[C@@H](CCCCN)C(=O)O)CC[C@@]1(C)c1cccc(O)c1`, the inhibition in [7] is 3%; in assay [8] it was 11%; in assay [9], 45%.

In the case of `C[C@H]1CN(CCC(=O)N(c2ccccc2)[C@@H](Cc2ccccc2)C(=O)O)CC[C@@]1(C)c1cccc(O)c1`, the inhibition constant Ki in [1] came to 0.067 µM; in assay [2] it was 1.4 µM.

Regarding `C[C@H]1CN(CCC(=O)N[C@@H](CCc2ccccc2)C(=O)O)CC[C@@]1(C)c1cccc(O)c1`, the results for the Ki in [1] and in assay [2] were 0.36 µM and 0.69 µM, respectively.

In the case of `C[C@H]1CN(C[C@H](Cc2ccccc2)C(=O)N[C@@H](CCc2ccccc2)C(=O)O)CC[C@@]1(C)c1cccc(O)c1`, the Ki in [1] was found to be 0.01 µM; in assay [2], 0.51 µM.

With `C[C@H]1CN(CCC(=O)N(Cc2ccccc2)[C@@H](Cc2ccccc2)C(=O)O)CC[C@@]1(C)c1cccc(O)c1`, the Ki worked out at 0.039 µM in assay [1] and 0.55 µM in assay [2].

`C[C@H]1CN(CCC(=O)N(CC2CC2)[C@@H](Cc2ccccc2)C(=O)O)CC[C@@]1(C)c1cccc(O)c1`: the inhibition constant Ki in assay [1] amounted to 0.1 µM; in [2] it was 2.2 µM.

Take `C[C@H]1CN(C[C@H](Cc2ccccc2)C(=O)N[C@@H](Cc2ccccc2)C(=O)O)CC[C@@]1(C)c1cccc(O)c1`: the Ki stood at 0.015 µM in [1] and 0.25 µM in [2].

Consider `C[C@H]1CN(CCC(=O)N[C@@H](Cc2ccccc2)C(=O)O)CC[C@@]1(C)c1cccc(O)c1`, for which, in assay [7], the inhibition worked out at 39%. Also, the Ki in assay [1] is 0.99 µM.

Compound `C[C@H]1CN(CCC(=O)N(C)[C@@H](Cc2ccccc2)C(=O)O)CC[C@@]1(C)c1cccc(O)c1` returned an inhibition in assay [7] of 35%. This compound also showed a Ki in assay [1] of 0.62 µM.

For the compound `C[C@H]1CN(C[C@H](Cc2ccccc2)C(=O)N[C@@H](CC(=O)O)C(=O)O)CC[C@@]1(C)c1cccc(O)c1`, the inhibition in assay [7] came to 27%. This compound showed an inhibition constant (Ki) in assay [1] of 0.5 µM.

For the compound `C[C@H]1CN(C[C@H](Cc2ccccc2)C(=O)NCC(=O)O)CC[C@@]1(C)c1cccc(O)c1` [ALVIMOPAN], the Ki in assay [1] was found to be 0.012 µM; in assay [2], 0.1 µM. Moreover, the Activity with Mus musculus [6] was determined as 69%.

Consider `C[C@H]1CN(C[C@H](Cc2ccccc2)C(=O)N[C@@H](Cc2ccc(-c3ccccc3)cc2)C(=O)O)CC[C@@]1(C)c1cccc(O)c1`, for which the inhibition constant (Ki) amounted to 0.0083 µM in assay [1] and 0.16 µM in assay [2].

In assay [7], `CCN(C(=O)CCN1CC[C@@](C)(c2cccc(O)c2)[C@@H](C)C1)[C@@H](Cc1ccccc1)C(=O)O` registered an inhibition of 44%. The compound also had an inhibition constant (Ki) in assay [1] of 0.51 µM.

As for `C[C@H]1CN(CCC(=O)N(Cc2ccc(-c3ccccc3)cc2)[C@@H](Cc2ccccc2)C(=O)O)CC[C@@]1(C)c1cccc(O)c1`, the inhibitory constant (Ki) in assay [1] is 0.052 µM; in assay [2], 0.23 µM.

For the compound `C[C@H]1CN(C[C@H](Cc2ccccc2)C(=O)N[C@@H](CC2CCCCC2)C(=O)O)CC[C@@]1(C)c1cccc(O)c1`, the Ki was 0.015 µM in assay [1] and 0.72 µM in assay [2].

Compound `C[C@H]1CN(CCC(=O)N[C@@H](CC2CCCCC2)C(=O)O)CC[C@@]1(C)c1cccc(O)c1` had an inhibition in assay [7] of 44%. The compound also returned an inhibition constant (Ki) in assay [1] of 0.17 µM.

For the compound `C[C@H]1CN(CCC(=O)N(Cc2cccc(Cl)c2)[C@@H](Cc2ccccc2)C(=O)O)CC[C@@]1(C)c1cccc(O)c1`, the Ki in assay [1] was 0.024 µM; in [2], 0.46 µM.

Turning to `C[C@H]1CN(CCC(=O)N(CCc2ccccc2)[C@@H](Cc2ccccc2)C(=O)O)CC[C@@]1(C)c1cccc(O)c1`, affinity in [2] was put at a Ki of 1.2 µM.

(Values after ChEMBL document CHEMBL1144033, “Novel trans-3,4-dimethyl-4-(3-hydroxyphenyl)piperidines as mu opioid receptor antagonists with improved opioid receptor selectivity profiles” (Bioorg Med Chem Lett, 2008).)
